In ChEMBL document CHEMBL4261499, “Chiral disubstituted piperidinyl ureas: a class of dual diacylglycerol lipase-α and ABHD6 inhibitors” (Medchemcomm, 2017):
Activity calls are given as the source filed them. The rule behind the calls is not given here.

Experiments:
[1] = target: T1, Monoacylglycerol lipase ABHD6 (Homo sapiens, UniProt Q9BV23); test: Inhibition of recombinant human ABHD6 expressed in HEK293 cells by AmplifuTM red dye based fluorescence assay; assay type: cell-based
T1 sequence (Q9BV23 whole entry): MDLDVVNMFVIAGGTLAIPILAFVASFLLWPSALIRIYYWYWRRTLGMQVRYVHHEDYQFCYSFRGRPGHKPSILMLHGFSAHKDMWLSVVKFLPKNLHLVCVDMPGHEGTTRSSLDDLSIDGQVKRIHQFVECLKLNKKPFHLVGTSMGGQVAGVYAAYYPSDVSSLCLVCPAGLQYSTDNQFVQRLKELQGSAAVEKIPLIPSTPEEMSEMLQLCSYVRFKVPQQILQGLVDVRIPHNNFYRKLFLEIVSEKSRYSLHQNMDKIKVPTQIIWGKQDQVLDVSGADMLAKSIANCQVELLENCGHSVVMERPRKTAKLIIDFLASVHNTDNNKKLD
Procedure, shortened: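 Membranes from transiently transfected HEK293T cells expressing human ABHD6, 40 μg mL-1 final protein. Real-time coupled fluorescence assay with natural substrate 2-AG (25 μM). Glycerol released is detected via glycerol kinase, glycerol-3-phosphate oxidase and HRP (0.2 U mL-1 each), 0.125 mM ATP and 10 μM Amplifu Red. Assay contains 5% DMSO and 0.5% acetonitrile. pIC50 ± SEM.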

[2] = target: T2, Diacylglycerol lipase-alpha (Homo sapiens, UniProt Q9Y4D2); test: Inhibition of recombinant human DAGLalpha expressed in HEK293 cells using PNP-butyrate as substrate pretreated for 20 to 30 mins followed by substrate addition measured every 60 secs for 20 mins by colorimetric method; assay type: cell-based
T2 sequence (Q9Y4D2 whole entry): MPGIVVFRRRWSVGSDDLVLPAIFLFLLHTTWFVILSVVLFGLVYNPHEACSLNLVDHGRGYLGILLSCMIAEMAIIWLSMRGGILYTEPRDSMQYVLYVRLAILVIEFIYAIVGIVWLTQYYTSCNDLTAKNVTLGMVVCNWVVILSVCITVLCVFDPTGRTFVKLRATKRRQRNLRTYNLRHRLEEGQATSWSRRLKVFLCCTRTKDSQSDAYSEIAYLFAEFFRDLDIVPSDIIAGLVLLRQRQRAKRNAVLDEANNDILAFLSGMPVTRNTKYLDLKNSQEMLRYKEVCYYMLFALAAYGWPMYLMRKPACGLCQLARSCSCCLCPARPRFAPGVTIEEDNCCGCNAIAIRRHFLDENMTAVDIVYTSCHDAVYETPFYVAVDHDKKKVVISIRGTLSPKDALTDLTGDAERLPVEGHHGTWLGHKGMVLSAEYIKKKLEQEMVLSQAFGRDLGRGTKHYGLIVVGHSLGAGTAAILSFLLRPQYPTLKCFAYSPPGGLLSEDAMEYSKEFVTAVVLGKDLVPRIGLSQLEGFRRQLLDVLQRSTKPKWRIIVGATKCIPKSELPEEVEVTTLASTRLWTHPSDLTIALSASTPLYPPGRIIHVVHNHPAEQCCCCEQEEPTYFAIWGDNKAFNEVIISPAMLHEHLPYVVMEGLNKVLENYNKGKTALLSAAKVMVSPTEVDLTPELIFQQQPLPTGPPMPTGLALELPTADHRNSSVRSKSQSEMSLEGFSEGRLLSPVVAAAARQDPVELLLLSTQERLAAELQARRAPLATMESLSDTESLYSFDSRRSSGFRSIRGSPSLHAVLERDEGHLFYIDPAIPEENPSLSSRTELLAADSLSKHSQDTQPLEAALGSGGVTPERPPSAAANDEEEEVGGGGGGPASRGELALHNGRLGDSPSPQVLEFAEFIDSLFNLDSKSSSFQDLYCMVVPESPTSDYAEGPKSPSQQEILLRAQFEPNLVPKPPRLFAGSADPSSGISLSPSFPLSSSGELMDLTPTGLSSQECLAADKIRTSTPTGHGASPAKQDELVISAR
Procedure, shortened: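 Membrane fraction from HEK293T cells transiently transfected with human DAGLα (PEI transfection, harvested at 72 h). Membranes used at 0.05 μg μL-1 final protein in 50 mM HEPES pH 7.2. Colorimetric readout of para-nitrophenylbutyrate hydrolysis. pIC50 ± SEM.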

[3] = target: T3, Triacylglycerol hydrolase DDHD2 (Mus musculus) (UniProt Q80Y98); test: Inhibition of MB064 labelling of DDHD2 in mouse brain homogenates at 10 uM pretreated for 30 mins followed by MB064 addition and measured after 20 mins by activity based protein profiling assay; assay type: tissue-based
T3 sequence (whole entry): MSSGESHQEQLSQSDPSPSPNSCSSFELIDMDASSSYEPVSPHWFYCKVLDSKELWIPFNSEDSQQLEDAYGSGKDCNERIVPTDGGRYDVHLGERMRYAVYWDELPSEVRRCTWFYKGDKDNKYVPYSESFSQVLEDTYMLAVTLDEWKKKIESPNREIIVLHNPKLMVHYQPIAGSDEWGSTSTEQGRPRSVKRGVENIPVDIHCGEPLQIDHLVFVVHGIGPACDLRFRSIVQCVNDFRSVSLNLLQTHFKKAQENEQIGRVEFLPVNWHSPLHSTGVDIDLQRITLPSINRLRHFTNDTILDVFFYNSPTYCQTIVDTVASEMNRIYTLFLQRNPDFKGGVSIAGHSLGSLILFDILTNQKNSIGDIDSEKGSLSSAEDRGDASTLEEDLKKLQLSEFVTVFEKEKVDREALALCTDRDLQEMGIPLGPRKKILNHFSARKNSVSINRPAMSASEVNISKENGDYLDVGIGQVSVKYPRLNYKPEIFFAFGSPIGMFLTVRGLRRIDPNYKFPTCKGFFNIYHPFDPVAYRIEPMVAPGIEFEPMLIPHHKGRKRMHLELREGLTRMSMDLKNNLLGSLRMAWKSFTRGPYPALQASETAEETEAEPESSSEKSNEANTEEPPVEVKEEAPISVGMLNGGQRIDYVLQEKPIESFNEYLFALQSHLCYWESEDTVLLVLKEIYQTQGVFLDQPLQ
Procedure, shortened: (§1)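 Mouse brain membrane proteome preincubated 30 min with inhibitor (10 μM), then labelled with MB064 probe (0.25 μM, 20 min). Readout by gel-based competitive ABPP. Band intensities corrected for protein loading per lane from Coomassie staining. Means ± SEM, n = 3.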

[4] = target: T4, Monoacylglycerol lipase ABHD6 (Mus musculus) (UniProt Q8R2Y0); test: Inhibition of MB064 labelling of ABHD6 in mouse brain homogenates at 10 uM pretreated for 30 mins followed by MB064 addition and measured after 20 mins by activity based protein profiling assay relative to control; assay type: tissue-based; procedure, shortened: as §1
T4 sequence (whole entry): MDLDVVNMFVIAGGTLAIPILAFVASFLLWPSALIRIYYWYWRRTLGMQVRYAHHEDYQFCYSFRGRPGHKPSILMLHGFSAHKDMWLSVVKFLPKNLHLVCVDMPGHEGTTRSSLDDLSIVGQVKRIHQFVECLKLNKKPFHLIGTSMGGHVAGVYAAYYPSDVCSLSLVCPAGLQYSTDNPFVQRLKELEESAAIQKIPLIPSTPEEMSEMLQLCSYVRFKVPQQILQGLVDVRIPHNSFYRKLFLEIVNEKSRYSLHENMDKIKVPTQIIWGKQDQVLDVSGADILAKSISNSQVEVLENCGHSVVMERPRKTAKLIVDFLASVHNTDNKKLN

| IC50 [1] [nM] | IC50 [2] [nM] | inhibition [3] | inhibition [4] [%] | SMILES |
| --- | --- | --- | --- | --- |
| 6.31 | 25.1 | Active | 86 | O=C(N1CCC=C[C@@H]1COCc1ccccc1)n1cc(-c2ccc(Oc3ccccc3)cc2)nn1 |
| 10 | 31.6 | Active | 95 | O=C(N1C[C@@H](O)C=C[C@@H]1COCc1ccccc1)n1cc(-c2ccc(-c3ccccc3)cc2)nn1 |
| 3.16 | 79.4 | Active | 96 | O=C(N1CCCC[C@@H]1COCc1ccccc1)n1cc(-c2ccc(-c3ccccc3)cc2)nn1 |

The remaining lines, values behind:

| SMILES | IC50 [1] [nM] | IC50 [2] [nM] | inhibition [3] | inhibition [4] [%] |
| --- | --- | --- | --- | --- |
| O=C(N1CCC=C[C@@H]1COCc1ccccc1)n1cc(-c2ccccc2)nn1 | 158 | 158 | Active | 89 |
| O=C(N1CCC=C[C@@H]1COCc1ccccc1)n1cc(-c2ccc([N+](=O)[O-])cc2)nn1 | 31.6 | 15.8 | Active | 93 |
| O=C(N1CCC=C[C@@H]1COCc1ccccc1)n1cc(-c2ccc(-c3ccccc3)cc2)nn1 | 12.6 | 25.1 | Active | 96 |
| O=C(N1CCC=C[C@@H]1COCc1ccccc1)n1cc(-c2ccc(Br)cc2)nn1 | 15.8 | 15.8 | Active | 94 |
